Here are results for 45 molecules from ChEMBL document CHEMBL1138687, “Pharmacological exploitation of the alpha1-adrenoreceptor antagonist doxazosin to develop a novel class of antitumor agents that block intracellular protein kinase B/Akt activation” (J Med Chem, 2004).

Molecules are shown by their SMILES.

In the test the test system is PC-3. Kind of test: Inhibition of prostate cancer (PC-3) cell proliferation. Type of test: functional, cell-based. Particulars: Homo sapiens. In short, it runs like this: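 PC-3 cells, 8000/well, grown in RPMI 1640 with 10% FBS at 37 °C, 5% CO2. Exposed to the test agent in 10% FBS-supplemented RPMI 1640 for 48 h in six replicates. MTT at 0.5 mg/mL then added for 2 h at 37 °C, reduced dye dissolved in DMSO, absorbance read at 570 nm. IC50 taken from cell viability.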
As usually defined, the IC50 is the concentration at which inhibition is half-maximal. `COc1cc2nc(N3CCN(S(=O)(=O)c4ccc(-c5ccc(C(F)(F)F)cc5)cc4)CC3)nc(N)c2cc1OC` yielded a half-inhibitory concentration (IC50) of 3.3 µM.

For `COc1cc2nc(N3CCN(S(=O)(=O)c4c(C(C)C)cc(C(C)C)cc4C(C)C)CC3)nc(N)c2cc1OC`, the IC50 came to 24 µM.

The molecule `COc1cc2nc(N3CCN(S(=O)(=O)c4ccc(-c5cc6ccccc6c6ccccc56)cc4)CC3)nc(N)c2cc1OC` came in with an IC50 of 5.2 µM.

`COc1cc2nc(N3CCN(S(=O)(=O)c4ccc(-c5ccc(C)cc5)cc4)CC3)nc(N)c2cc1OC`: the IC50 was found to be 3.4 µM.

Turning to `COc1cc2nc(N3CCN(C(=O)c4ccc(C#N)cc4)CC3)nc(N)c2cc1OC`, the IC50 amounted to 68 µM.

In turn, `COc1cc2nc(N3CCN(S(=O)(=O)c4ccc(C(C)(C)C)cc4)CC3)nc(N)c2cc1OC` displayed an IC50 of 4.1 µM.

Molecule `CCCCc1ccc(-c2ccc(S(=O)(=O)N3CCN(c4nc(N)c5cc(OC)c(OC)cc5n4)CC3)cc2)cc1` showed a half-inhibitory concentration (IC50) of 3.4 µM.

With `COc1cc2nc(N3CCN(S(=O)(=O)c4ccc(S(C)(=O)=O)cc4)CC3)nc(N)c2cc1OC`, the IC50 came to 17 µM.

Molecule `COc1cc2nc(N3CCN(S(=O)(=O)c4cc(F)c(Cl)c(C(=O)O)c4)CC3)nc(N)c2cc1OC` returned an IC50 of 56 µM.

For the molecule `COc1cc2nc(N3CCN(C(=O)c4ccc(Cl)cc4)CC3)nc(N)c2cc1OC`, the IC50 was 60 µM.

`COc1cc2nc(N3CCN(S(=O)(=O)c4cccc([N+](=O)[O-])c4)CC3)nc(N)c2cc1OC` registered an IC50 of 32 µM.

For the molecule `COc1cc2nc(N3CCN(S(=O)(=O)c4ccc(I)cc4)CC3)nc(N)c2cc1OC`, the IC50 came out at 15 µM.

`COc1cc2nc(N3CCN(S(=O)(=O)c4ccc(Br)cc4)CC3)nc(N)c2cc1OC` displayed an IC50 of 20 µM.

Regarding `CCCOc1cc2nc(N3CCN(S(=O)(=O)c4ccc(-c5ccccc5)cc4)CC3)nc(N)c2cc1OCCC`, it took 2.5 µM to reach half-maximal inhibition (IC50).

Molecule `C=CCOc1cc2nc(N3CCN(S(=O)(=O)c4ccc(-c5ccccc5)cc4)CC3)nc(N)c2cc1OCC=C` yielded an IC50 of 3.3 µM.

`COc1cc2nc(N3CCN(C(=O)c4ccc(C(C)(C)C)cc4)CC3)nc(N)c2cc1OC` showed an IC50 of 47 µM.

As for `COc1cc2nc(N3CCN(S(=O)(=O)c4ccc(-c5ccccc5)cc4)CC3)nc(N)c2cc1OC`, the IC50 is 4.2 µM.

As for `COc1cc2nc(N3CCN(S(=O)(=O)c4ccc5ccccc5c4)CC3)nc(N)c2cc1OC`, the IC50 came out at 15 µM.

`COc1cc2nc(N3CCN(S(=O)(=O)c4ccc(-c5ccc(C(C)(C)C)cc5)cc4)CC3)nc(N)c2cc1OC`: the IC50 worked out at 10 µM.

The molecule `COc1cc2nc(N3CCN(C(=O)c4ccc([N+](=O)[O-])cc4)CC3)nc(N)c2cc1OC` came in with an IC50 of 75 µM.

For the molecule `COc1cc2nc(N3CCN(S(=O)(=O)c4ccc(-c5ccc(S(C)(=O)=O)cc5)cc4)CC3)nc(N)c2cc1OC`, the IC50 came out at 7.2 µM.

`COc1cc2nc(N3CCN(S(=O)(=O)c4ccc(OC(F)(F)F)cc4)CC3)nc(N)c2cc1OC` yielded an IC50 of 25 µM.

The molecule `CCCCOc1cc2nc(N3CCN(S(=O)(=O)c4ccc(-c5ccccc5)cc4)CC3)nc(N)c2cc1OCCCC` yielded an IC50 of 3.5 µM.

Turning to `COc1cc2nc(N3CCN(S(=O)(=O)c4cc(Cl)ccc4Cl)CC3)nc(N)c2cc1OC`, 60 µM corresponded to half-maximal inhibition (IC50).

For the molecule `COc1cc2nc(N3CCN(C(=O)c4cccc(C#N)c4)CC3)nc(N)c2cc1OC`, it took 82 µM to reach half-maximal inhibition (IC50).

In turn, `COc1cc2nc(N3CCN(S(=O)(=O)c4ccc(C)cc4)CC3)nc(N)c2cc1OC` yielded an IC50 of 30 µM.

`COc1ccc(C(=O)N2CCN(c3nc(N)c4cc(OC)c(OC)cc4n3)CC2)cc1OC` came in with a concentration for half-maximal inhibition (IC50) of 71 µM.

Turning to `COc1cc2nc(N3CCN(S(=O)(=O)c4ccc([N+](=O)[O-])cc4)CC3)nc(N)c2cc1OC`, half-maximal inhibition (IC50) was put at 36 µM.

Regarding `COc1cc2nc(N3CCN(S(=O)(=O)c4cccc5ccccc45)CC3)nc(N)c2cc1OC`, the midpoint of inhibition, the IC50, lay at 14 µM.

Take `CC(C)Oc1cc2nc(N3CCN(S(=O)(=O)c4ccc(-c5ccccc5)cc4)CC3)nc(N)c2cc1OC(C)C`: the midpoint of inhibition, the IC50, lay at 24 µM.

Molecule `COc1ccc(S(=O)(=O)N2CCN(c3nc(N)c4cc(OC)c(OC)cc4n3)CC2)cc1` gave an IC50 of 39 µM.

With `COc1cc2nc(N3CCN(S(=O)(=O)c4cccc(C(=O)O)c4)CC3)nc(N)c2cc1OC`, the IC50 came to 53 µM.

Consider `COc1cc2nc(N3CCN(C(=O)C4COc5ccccc5O4)CC3)nc(N)c2cc1OC` (stereo not given) [DOXAZOSIN], for which the IC50 came to 45 µM.

For `COc1cc2nc(N3CCN(S(=O)(=O)c4ccc(C(=O)O)cc4)CC3)nc(N)c2cc1OC`, the IC50 came out at 53 µM.

The molecule `COc1cc2nc(N3CCN(S(=O)(=O)c4ccc(Cl)s4)CC3)nc(N)c2cc1OC` showed an IC50 of 25 µM.

As to `COc1cc2nc(N3CCN(S(=O)(=O)c4ccc(Cl)cc4)CC3)nc(N)c2cc1OC`, half-maximal inhibition (IC50) was put at 23 µM.

Molecule `COc1cc2nc(N3CCN(S(=O)(=O)c4cccc5c(N(C)C)cccc45)CC3)nc(N)c2cc1OC` came in with an IC50 of 29 µM.

In the case of `COc1cc2nc(N3CCN(C(=O)c4ccc(N)cc4)CC3)nc(N)c2cc1OC`, the IC50 is greater than 100 µM.

In the case of `COc1cc2nc(N3CCN(C(=O)OCc4ccccc4)CC3)nc(N)c2cc1OC`, the IC50 was 63 µM.

For the molecule `COc1cc2nc(N3CCN(S(=O)(=O)c4ccc(N)cc4N)CC3)nc(N)c2cc1OC`, the IC50 was 67 µM.

Take `COc1cc2nc(N3CCN(C(=O)c4ccc(C(F)(F)F)cc4)CC3)nc(N)c2cc1OC`: the concentration for half-maximal inhibition (IC50) is greater than 100 µM.

Turning to `COc1cc2nc(N3CCN(C(=O)c4cccc5ccccc45)CC3)nc(N)c2cc1OC`, the IC50 came out at 59 µM.

`COc1cc2nc(N3CCN(S(=O)(=O)c4ccccc4[N+](=O)[O-])CC3)nc(N)c2cc1OC` registered a concentration for half-maximal inhibition (IC50) of 35 µM.

`COc1cc2nc(N3CCN(S(=O)(=O)c4cc(C(=O)O)c(Cl)cc4Cl)CC3)nc(N)c2cc1OC` yielded an IC50 of 52 µM.

In turn, `COc1cc2nc(N3CCN(S(=O)(=O)c4ccc(C(F)(F)F)cc4)CC3)nc(N)c2cc1OC` displayed an IC50 of 27 µM.
